Measured values: ChEMBL document CHEMBL3414548, “Luotonin-A based quinazolinones cause apoptosis and senescence via HDAC inhibition and activation of tumor suppressor proteins in HeLa cells” (Eur J Med Chem, 2015)
The source made the active and inactive calls. The calls are words filed in the database; no cut-off is given here.

How the values were obtained:
[1] = system: K562; assay: Cytotoxicity against human K562 cells after 72 hrs by MTT assay; format: functional, cell-based; settings: K562, 72 h
Method in brief: (§1)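 Cells were seeded at 1×10⁴ per well and preincubated 18 h at 37 °C, 5% CO₂. They were then exposed to 1–256 μM for 72 h with DMSO ≤0.25%. MTT was added for 2 h and formazan was solubilized in extraction buffer before reading OD at 570 nm. IC50 is mean ± SD of three independent experiments. HEK is the normal-cell line; cancer lines were grown in DMEM with 10% serum.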

[2] = system: HeLa; assay: Selectivity index, ratio of IC50 for HEK cells to IC50 for human HeLa cells; format: functional
Method in brief: (§2)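 Selectivity index is IC50 in normal HEK cells divided by IC50 in the cancer cell line.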

[3] = system: MCF7; assay: Cytotoxicity against human MCF7 cells after 72 hrs by MTT assay; format: functional, cell-based; settings: MCF7, 72 h; method in brief: as §1
[4] = system: HeLa; assay: Cytotoxicity against human HeLa cells after 72 hrs by MTT assay; format: functional, cell-based; method in brief: as §1
[5] = Cytotoxicity against HEK cells after 72 hrs by MTT assay; format: cell-based; settings: Homo sapiens, HEK293, 72 h; method in brief: as §1
[6] = system: HEK293; assay: Selectivity index, ratio of IC50 for HEK cells to IC50 for human K562 cells; format: functional; method in brief: as §2
[7] = system: HEK293; assay: Selectivity index, ratio of IC50 for HEK cells to IC50 for human MCF7 cells; format: functional; method in brief: as §2
[8] = system: HeLa; assay: Cell cycle arrest in human HeLa cells assessed as accumulation at G0/G1 phase at 4 uM after 48 hrs by propidium iodide staining-based flow cytometric analysis (reference value: 62%); format: functional
[9] = system: HeLa; assay: Cell cycle arrest in human HeLa cells assessed as accumulation at S phase at 8 uM after 48 hrs by propidium iodide staining-based flow cytometric analysis (reference value: 10%); format: functional
[10] = system: HeLa; assay: Cell cycle arrest in human HeLa cells assessed as accumulation at G2/M phase at 4 uM after 48 hrs by propidium iodide staining-based flow cytometric analysis (reference value: 31%); format: functional
[11] = system: HeLa; assay: Cell cycle arrest in human HeLa cells assessed as accumulation at S phase at 4 uM after 48 hrs by propidium iodide staining-based flow cytometric analysis (reference value: 7%); format: functional
[12] = system: HeLa; assay: Cell cycle arrest in human HeLa cells assessed as accumulation at G1 phase at 8 uM after 48 hrs by propidium iodide staining-based flow cytometric analysis (reference value: 68%); format: functional
[13] = system: HeLa; assay: Cell cycle arrest in human HeLa cells assessed as accumulation at G2/M phase at 4 uM after 48 hrs by propidium iodide staining-based flow cytometric analysis (reference value: 19%)
[14] = system: HeLa; assay: Cell cycle arrest in human HeLa cells assessed as accumulation at G0 phase at 8 uM after 48 hrs by propidium iodide staining-based flow cytometric analysis (reference value: 3%); format: functional
[15] = system: HeLa; assay: Upregulation of p53 mRNA expression in human HeLa cells at 4 uM after 48 hrs by RT-PCR analysis; format: functional, cell-based
Method in brief: (§3)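 HeLa cells were treated at 4 μM for 48 h before RNA isolation. cDNA was amplified by RT-PCR with gene-specific primers, using GAPDH as loading control. Products were run on 1% agarose gel with ethidium bromide, and band intensity was quantified by densitometry.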

[16] = system: HeLa; assay: Downregulation of EZH2 mRNA expression in human HeLa cells at 4 uM after 48 hrs by RT-PCR analysis; format: functional, cell-based; method in brief: as §3
[17] = system: HeLa; assay: Upregulation of p21 mRNA expression in human HeLa cells at 4 uM after 48 hrs by RT-PCR analysis; format: functional, cell-based; method in brief: as §3
[18] = system: HeLa; assay: Downregulation of HDAC-1 mRNA expression in human HeLa cells at 4 uM after 48 hrs by RT-PCR analysis; format: functional, cell-based; method in brief: as §3
[19] = system: HeLa; assay: Downregulation of HDAC-5 mRNA expression in human HeLa cells at 4 uM after 48 hrs by RT-PCR analysis; format: functional, cell-based; method in brief: as §3
[20] = system: HeLa; assay: Induction of human p16 promoter activity transfected in human HeLa cells at 4 uM after 48 hrs by luciferase-based luminescence assay; format: cell-based
Method in brief: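 A 1.4 kb human p16 promoter in pGL3-basic luciferase vector was co-transfected into HeLa with a β-gal plasmid. Cells were then treated at 4 μM for 48 h. Lysate luciferase luminescence was normalized to β-galactosidase as internal control.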

[21] = system: HeLa; assay: Induction of senescence in human HeLa cells at 4 uM after 72 hrs by X-gal staining-based beta-galactosidase assay; format: functional, cell-based
Method in brief: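 HeLa cells in chamber slides were treated at 4 μM for 72 h. They were fixed in 3% paraformaldehyde and then in methanol at 4 °C. Staining used X-gal in sodium phosphate buffer with ferro/ferricyanide, 1 mM MgCl₂ and citric acid for 24 h. Senescent cells were scored by microscopy as enlarged, flattened and blue.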

[22] = system: HeLa; assay: Downregulation of HDAC-2 mRNA expression in human HeLa cells at 4 uM after 48 hrs by RT-PCR analysis; format: functional, cell-based; method in brief: as §3
[23] = system: HeLa; assay: Change in HDAC-6 mRNA expression in human HeLa cells at 4 uM after 48 hrs by RT-PCR analysis; format: functional, cell-based; method in brief: as §3
[24] = system: HeLa; assay: Change in HDAC-7 mRNA expression in human HeLa cells at 4 uM after 48 hrs by RT-PCR analysis; format: functional, cell-based; method in brief: as §3

SMILES	IC50 [1]	Ratio IC50 [2]	IC50 [3]	IC50 [4]	IC50 [5]	Ratio IC50 [6]	Ratio IC50 [7]	further results
CCCCCCc1cn(Cc2ccccc2-n2c(C)nc3cc(OC)c(OC)cc3c2=O)nn1	24 µM	3.62	17.7 µM	14.6 µM	53 µM	2.2	2.98	
COc1cc2nc(C)n(-c3ccccc3Cn3nnc4ncccc43)c(=O)c2cc1OC	19.7 µM	6.64	18.6 µM	11.9 µM	79 µM	4.01	4.25	
COc1ccc2cc(-c3cn(Cc4ccccc4-n4c(C)nc5cc(OC)c(OC)cc5c4=O)nn3)ccc2c1	28 µM	4.65	18.2 µM	14.6 µM	68 µM	2.42	3.74	
COc1cccc(-c2cn(Cc3ccccc3-n3c(C)nc4cc(OC)c(OC)cc4c3=O)nn2)c1	22.4 µM	4.29	15.1 µM	11.9 µM	51 µM	2.27	3.37	
COc1cc2nc(C)n(-c3ccccc3Cn3cc(CCO)nn3)c(=O)c2cc1OC	26.6 µM	7.75	14 µM	16 µM	124 µM	4.66	8.85	
COc1cc2nc(C)n(-c3ccccc3Cn3cc(-c4ccc(C)cc4)nn3)c(=O)c2cc1OC	28 µM	20.56	14.4 µM	9.92 µM	204 µM	7.28	14.16	Activity [8]: 72%; Activity [9]: 7%; Activity [10]: 22%; Activity [11]: 6%; Activity [12]: 71%; Activity [13]: 17%; Activity [14]: 5%
Cc1nc2ccccc2c(=O)n1-c1ccccc1Cn1ccnn1	22.4 µM	4.62	15.3 µM	16.4 µM	76 µM	3.39	4.97	
COc1cc2nc(C)n(-c3ccccc3Cn3cc(-c4ccccc4)nn3)c(=O)c2cc1OC	25.6 µM	4.66	9.19 µM	13.7 µM	64 µM	2.5	6.96	
COc1ccc(-c2cn(Cc3ccccc3-n3c(C)nc4ccccc4c3=O)nn2)cc1	22.4 µM	9.06	14.4 µM	12.8 µM	116 µM	5.17	8.05	
COc1cccc2c1C(=O)c1c(O)c3c(c(O)c1C2=O)C[C@@](O)(C(=O)CO)C[C@@H]3O[C@H]1C[C@H](N)[C@H](O)[C@H](C)O1								Activity [15]: Active; Activity [16]: Active; Activity [17]: Active; Activity [18]: Active; Activity [19]: Active; Activity [20]: Active; Activity [21]: Active; Activity [22]: Active; Activity [23]: inactive; Activity [24]: inactive
COc1cc2nc(C)n(-c3ccccc3Cn3cc(-c4cccc(C)c4)nn3)c(=O)c2cc1OC	31.5 µM	3.88	18 µM	14.4 µM	56 µM	1.77	3.1	
COc1cc2nc(C)n(-c3ccccc3Cn3cc(-c4ccc(-c5ccccc5)cc4)nn3)c(=O)c2cc1OC	22.4 µM	5.01	10.5 µM	14.2 µM	71 µM	3.16	6.78	
COc1cc2nc(C)n(-c3ccccc3Cn3ccnn3)c(=O)c2cc1OC	28.8 µM	7.77	23.7 µM	12.6 µM	98 µM	3.4	4.13	
CCCCCC(O)c1cn(Cc2ccccc2-n2c(C)nc3cc(OC)c(OC)cc3c2=O)nn1 (centres undefined)	22.9 µM	3	17.9 µM	16 µM	48 µM	2.09	2.68	
COc1cc2nc(C)n(-c3ccccc3Cn3cc(S)nn3)c(=O)c2cc1OC	30.4 µM	20.38	9.77 µM	10.5 µM	214 µM	7.03	21.9	Activity [8]: 71%; Activity [9]: 5%; Activity [10]: 23%; Activity [11]: 6%; Activity [12]: 70%; Activity [13]: 20%; Activity [14]: 5%
COc1cc2nc(C)n(-c3ccccc3Cn3cc(-c4cccnc4)nn3)c(=O)c2cc1OC	20 µM	4.07	10.2 µM	13.2 µM	54 µM	2.7	5.3	
COc1ccc2cc(-c3cn(Cc4ccccc4-n4c(C)nc5ccccc5c4=O)nn3)ccc2c1	19.5 µM	20.5	8.72 µM	8.68 µM	178 µM	9.11	20.41	Activity [8]: 73%; Activity [9]: 5%; Activity [10]: 22%; Activity [11]: 5%; Activity [12]: 72%; Activity [13]: 17%; Activity [14]: 5%
Cc1nc2ccccc2c(=O)n1-c1ccccc1Cn1cc(S)nn1	26.2 µM	17.22	15 µM	11 µM	189 µM	7.2	12.61	Activity [8]: 71%; Activity [9]: 6%; Activity [10]: 22%; Activity [11]: 7%; Activity [12]: 69%; Activity [13]: 21%; Activity [14]: 4%
COc1cc2nc(C)n(-c3ccccc3Cn3cc(-c4ccccn4)nn3)c(=O)c2cc1OC	20.8 µM	23.84	18.6 µM	10.6 µM	252 µM	12.11	13.54	Activity [8]: 72%; Activity [9]: 7%; Activity [10]: 22%; Activity [11]: 7%; Activity [12]: 69%; Activity [13]: 19%; Activity [14]: 5%
COc1ccc(-c2cn(Cc3ccccc3-n3c(C)nc4cc(OC)c(OC)cc4c3=O)nn2)cc1	22.4 µM	6.06	14 µM	11.9 µM	72 µM	3.2	5.15	
COc1cc2nc(C)n(-c3ccccc3Cn3cc(-c4cc5ccccc5c5ccccc45)nn3)c(=O)c2cc1OC	25.6 µM	6.95	13.2 µM	12.8 µM	89 µM	3.47	6.72	
CCCc1cn(Cc2ccccc2-n2c(C)nc3cc(OC)c(OC)cc3c2=O)nn1	22.4 µM	5.58	14.4 µM	13.2 µM	74 µM	3.3	5.13	
COc1cc2nc(C)n(-c3ccccc3Cn3cc(CO)nn3)c(=O)c2cc1OC	28 µM	9.25	15.8 µM	11.9 µM	110 µM	3.92	6.94	
